Results as given in ChEMBL document CHEMBL4400581, “First Example of Catalytic Synthesis of Difurazanohexahydrohexaazapyrenes and in Vitro Study of Their Antitumor Activity” (2019).

What was measured:
Jurkat = assay: Cytotoxicity against human Jurkat cells by MTT assay; type: functional
Outline: (§1)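 Cytotoxicity was measured by MTT assay across a range of concentrations in human tumour lines, with etoposide as the reference drug. Results are expressed as CC50.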

K562 = assay: Cytotoxicity against human K562 cells by MTT assay; type: functional; outline: as §1
U-937 [1] = assay: Cytotoxicity against human U937 cells by MTT assay; type: functional; outline: as §1
HeLa = assay: Cytotoxicity against human HeLa cells by MTT assay; type: functional; outline: as §1
U-937 [2] = assay: Induction of apoptosis in human U937 cells assessed as live cells at 0.2 uM measured after 24 hrs by Annexin alexa fluor 488/7AAD staining based flow cytometry (reference value: 98.31%); type: functional
U-937 [3] = assay: Induction of apoptosis in human U937 cells assessed as early apoptotic cells at 0.2 uM measured after 24 hrs by Annexin alexa fluor 488/7AAD staining based flow cytometry (reference value: 1.45%); type: functional
U-937 [4] = assay: Induction of apoptosis in human U937 cells assessed as late apoptotic cells at 0.2 uM measured after 24 hrs by Annexin alexa fluor 488/7AAD staining based flow cytometry (reference value: 0.05%); type: functional
U-937 [5] = assay: Induction of apoptosis in human U937 cells assessed as necrotic cells at 0.2 uM measured after 24 hrs by Annexin alexa fluor 488/7AAD staining based flow cytometry (reference value: 0.19%); type: functional
U-937 [6] = assay: Induction of apoptosis in human U937 cells assessed as live cells at 0.1 uM measured after 24 hrs by Annexin alexa fluor 488/7AAD staining based flow cytometry (reference value: 98.31%); type: functional
U-937 [7] = assay: Induction of apoptosis in human U937 cells assessed as early apoptotic cells at 0.1 uM measured after 24 hrs by Annexin alexa fluor 488/7AAD staining based flow cytometry (reference value: 1.45%); type: functional
U-937 [8] = assay: Induction of apoptosis in human U937 cells assessed as late apoptotic cells at 0.1 uM measured after 24 hrs by Annexin alexa fluor 488/7AAD staining based flow cytometry (reference value: 0.05%); type: functional
U-937 [9] = assay: Induction of apoptosis in human U937 cells assessed as necrotic cells at 0.1 uM measured after 24 hrs by Annexin alexa fluor 488/7AAD staining based flow cytometry (reference value: 0.19%); type: functional
U-937 [10] = assay: Induction of apoptosis in human U937 cells assessed as live cells at 0.05 uM measured after 24 hrs by Annexin alexa fluor 488/7AAD staining based flow cytometry (reference value: 98.31%); type: functional
U-937 [11] = assay: Induction of apoptosis in human U937 cells assessed as early apoptotic cells at 0.05 uM measured after 24 hrs by Annexin alexa fluor 488/7AAD staining based flow cytometry (reference value: 1.45%); type: functional
U-937 [12] = assay: Induction of apoptosis in human U937 cells assessed as late apoptotic cells at 0.05 uM measured after 24 hrs by Annexin alexa fluor 488/7AAD staining based flow cytometry (reference value: 0.05%); type: functional
U-937 [13] = assay: Induction of apoptosis in human U937 cells assessed as necrotic cells at 0.05 uM measured after 24 hrs by Annexin alexa fluor 488/7AAD staining based flow cytometry (reference value: 0.19%); type: functional
U-937 [14] = assay: Induction of apoptosis in human U937 cells assessed as live cells at 0.025 uM measured after 24 hrs by Annexin alexa fluor 488/7AAD staining based flow cytometry (reference value: 98.31%); type: functional
U-937 [15] = assay: Induction of apoptosis in human U937 cells assessed as early apoptotic cells at 0.025 uM measured after 24 hrs by Annexin alexa fluor 488/7AAD staining based flow cytometry (reference value: 1.45%); type: functional
U-937 [16] = assay: Induction of apoptosis in human U937 cells assessed as late apoptotic cells at 0.025 uM measured after 24 hrs by Annexin alexa fluor 488/7AAD staining based flow cytometry (reference value: 0.05%); type: functional
U-937 [17] = assay: Induction of apoptosis in human U937 cells assessed as necrotic cells at 0.025 uM measured after 24 hrs by Annexin alexa fluor 488/7AAD staining based flow cytometry (reference value: 0.19%); type: functional
U-937 [18] = assay: Induction of apoptosis in human U937 cells measured after 24 hrs by Annexin alexa fluor 488/7AAD staining based flow cytometry; type: functional, cell-based
Outline: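 Treated U937 cells were stained with annexin V Alexa Fluor 488 and 7AAD. Fluorescence intensity was read by flow cytometry, with etoposide run as the reference drug.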

U-937 [19] = assay: Cell cycle arrest in human U937 cells assessed as accumulation at G1 phase at 0.2 uM measured after 24 hrs by propidium iodide staining based assay (reference value: 41.98%); type: functional
Outline: (§2)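 U937 cells were exposed to the test agent at 0.2, 0.1, 0.05 or 0.025 μM for 24 h alongside an untreated control. DNA content was measured by propidium iodide staining and flow cytometry, giving the G0/G1, S and G2+M fractions and the hypodiploid pre-G0 (sub-G1) population. Values are means ± SD of three independent experiments, compared with control (p < 0.05, p < 0.01).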

U-937 [20] = assay: Cell cycle arrest in human U937 cells assessed as accumulation at S phase at 0.2 uM measured after 24 hrs by propidium iodide staining based assay (reference value: 45.88%); type: functional; outline: as §2
U-937 [21] = assay: Cell cycle arrest in human U937 cells assessed as accumulation at G2 phase at 0.2 uM measured after 24 hrs by propidium iodide staining based assay (reference value: 10.7%); type: functional; outline: as §2
U-937 [22] = assay: Cell cycle arrest in human U937 cells assessed as accumulation at G2/G1 phase at 0.2 uM measured after 24 hrs by propidium iodide staining based assay (reference value: 1.98%); type: functional
U-937 [23] = assay: Cell cycle arrest in human U937 cells assessed as accumulation at sub-G1 phase at 0.2 uM measured after 24 hrs by propidium iodide staining based assay (reference value: 0.01%); type: functional; outline: as §2
U-937 [24] = assay: Cell cycle arrest in human U937 cells assessed as accumulation at super-G2 phase at 0.2 uM measured after 24 hrs by propidium iodide staining based assay (reference value: 0.45%); type: functional
U-937 [25] = assay: Cell cycle arrest in human U937 cells assessed as accumulation at G1 phase at 0.1 uM measured after 24 hrs by propidium iodide staining based assay (reference value: 41.98%); type: functional; outline: as §2
U-937 [26] = assay: Cell cycle arrest in human U937 cells assessed as accumulation at S phase at 0.1 uM measured after 24 hrs by propidium iodide staining based assay (reference value: 45.88%); type: functional; outline: as §2
U-937 [27] = assay: Cell cycle arrest in human U937 cells assessed as accumulation at G2 phase at 0.1 uM measured after 24 hrs by propidium iodide staining based assay (reference value: 10.7%); type: functional; outline: as §2
U-937 [28] = assay: Cell cycle arrest in human U937 cells assessed as accumulation at G2/G1 phase at 0.1 uM measured after 24 hrs by propidium iodide staining based assay (reference value: 1.98%); type: functional
U-937 [29] = assay: Cell cycle arrest in human U937 cells assessed as accumulation at sub-G1 phase at 0.1 uM measured after 24 hrs by propidium iodide staining based assay (reference value: 0.01%); type: functional; outline: as §2
U-937 [30] = assay: Cell cycle arrest in human U937 cells assessed as accumulation at super-G2 phase at 0.1 uM measured after 24 hrs by propidium iodide staining based assay (reference value: 0.45%); type: functional
U-937 [31] = assay: Cell cycle arrest in human U937 cells assessed as accumulation at G1 phase at 0.05 uM measured after 24 hrs by propidium iodide staining based assay (reference value: 41.98%); type: functional; outline: as §2
U-937 [32] = assay: Cell cycle arrest in human U937 cells assessed as accumulation at S phase at 0.05 uM measured after 24 hrs by propidium iodide staining based assay (reference value: 45.88%); type: functional; outline: as §2
U-937 [33] = assay: Cell cycle arrest in human U937 cells assessed as accumulation at G2 phase at 0.05 uM measured after 24 hrs by propidium iodide staining based assay (reference value: 10.7%); type: functional; outline: as §2
U-937 [34] = assay: Cell cycle arrest in human U937 cells assessed as accumulation at G2/G1 phase at 0.05 uM measured after 24 hrs by propidium iodide staining based assay (reference value: 1.98%); type: functional
U-937 [35] = assay: Cell cycle arrest in human U937 cells assessed as accumulation at sub-G1 phase at 0.05 uM measured after 24 hrs by propidium iodide staining based assay (reference value: 0.01%); type: functional; outline: as §2
U-937 [36] = assay: Cell cycle arrest in human U937 cells assessed as accumulation at super-G2 phase at 0.05 uM measured after 24 hrs by propidium iodide staining based assay (reference value: 0.45%); type: functional
U-937 [37] = assay: Cell cycle arrest in human U937 cells assessed as accumulation at G1 phase at 0.025 uM measured after 24 hrs by propidium iodide staining based assay (reference value: 41.98%); type: functional; outline: as §2
U-937 [38] = assay: Cell cycle arrest in human U937 cells assessed as accumulation at S phase at 0.025 uM measured after 24 hrs by propidium iodide staining based assay (reference value: 45.88%); type: functional; outline: as §2
U-937 [39] = assay: Cell cycle arrest in human U937 cells assessed as accumulation at G2 phase at 0.025 uM measured after 24 hrs by propidium iodide staining based assay (reference value: 10.7%); type: functional; outline: as §2
U-937 [40] = assay: Cell cycle arrest in human U937 cells assessed as accumulation at G2/G1 phase at 0.025 uM measured after 24 hrs by propidium iodide staining based assay (reference value: 1.98%); type: functional
U-937 [41] = assay: Cell cycle arrest in human U937 cells assessed as accumulation at sub-G1 phase at 0.025 uM measured after 24 hrs by propidium iodide staining based assay (reference value: 0.01%); type: functional; outline: as §2
U-937 [42] = assay: Cell cycle arrest in human U937 cells assessed as accumulation at super-G2 phase at 0.025 uM measured after 24 hrs by propidium iodide staining based assay (reference value: 0.45%); type: functional

## C1CCCC(N2CN3c4nonc4N4CN(C5CCCCCCC5)CN5c6nonc6N(C2)C3C45)CCC1 (centres undefined)
Jurkat
  Activity: Dose-dependent effect
  CC50: 620 nM
K562
  Activity: Dose-dependent effect
  CC50: 740 nM
U-937 [1]
  Activity: Dose-dependent effect
  CC50: 580 nM
HeLa
  Activity: Dose-dependent effect
  CC50: 1370 nM

## C1CC2CC1CC2N1CN2c3nonc3N3CN(C4CC5CCC4C5)CN4c5nonc5N(C1)C2C34 (centres undefined)
Jurkat
  Activity: Dose-dependent effect
  CC50: 160 nM
K562
  Activity: Dose-dependent effect
  CC50: 210 nM
U-937 [1]
  Activity: Dose-dependent effect
  CC50: 110 nM
HeLa
  Activity: Dose-dependent effect
  CC50: 320 nM
U-937 [2]
  Activity: 23.18%
U-937 [3]
  Activity: 19.35%
U-937 [4]
  Activity: 53.07%
U-937 [5]
  Activity: 4.4%
U-937 [6]
  Activity: 42.25%
U-937 [7]
  Activity: 15.52%
U-937 [8]
  Activity: 40.93%
U-937 [9]
  Activity: 1.31%
U-937 [10]
  Activity: 60.65%
U-937 [11]
  Activity: 10.94%
U-937 [12]
  Activity: 27.01%
U-937 [13]
  Activity: 1.4%
U-937 [14]
  Activity: 71.74%
U-937 [15]
  Activity: 10.44%
U-937 [16]
  Activity: 16.54%
U-937 [17]
  Activity: 1.28%
U-937 [18]
  Activity: Dose-dependent effect
U-937 [19]
  Activity: 17.74%
U-937 [20]
  Activity: 38.89%
U-937 [21]
  Activity: 3.12%
U-937 [22]
  Activity: 1.91%
U-937 [23]
  Activity: 20.66%
U-937 [24]
  Activity: 1.38%
U-937 [25]
  Activity: 34.01%
U-937 [26]
  Activity: 32.87%
U-937 [27]
  Activity: 2.83%
U-937 [28]
  Activity: 1.98%
U-937 [29]
  Activity: 16.73%
U-937 [30]
  Activity: 0.94%
U-937 [31]
  Activity: 30.09%
U-937 [32]
  Activity: 41.7%
U-937 [33]
  Activity: 3.29%
U-937 [34]
  Activity: 1.93%
U-937 [35]
  Activity: 11.01%
U-937 [36]
  Activity: 2.07%
U-937 [37]
  Activity: 35.15%
U-937 [38]
  Activity: 48.65%
U-937 [39]
  Activity: 4.11%
U-937 [40]
  Activity: 1.98%
U-937 [41]
  Activity: 6.37%
U-937 [42]
  Activity: 2.28%

## C1CCC(N2CN3c4nonc4N4CN(C5CCCC5)CN5c6nonc6N(C2)C3C45)C1 (centres undefined)
Jurkat
  Activity: Dose-dependent effect
  CC50: 510 nM
K562
  Activity: Dose-dependent effect
  CC50: 640 nM
U-937 [1]
  Activity: Dose-dependent effect
  CC50: 570 nM
HeLa
  Activity: Dose-dependent effect
  CC50: 980 nM

## C1CCC(N2CN3c4nonc4N4CN(C5CCCCC5)CN5c6nonc6N(C2)C3C45)CC1 (centres undefined)
Jurkat
  Activity: Dose-dependent effect
  CC50: 530 nM
K562
  Activity: Dose-dependent effect
  CC50: 590 nM
U-937 [1]
  Activity: Dose-dependent effect
  CC50: 540 nM
HeLa
  Activity: Dose-dependent effect
  CC50: 1040 nM

## C1CC1N1CN2c3nonc3N3CN(C4CC4)CN4c5nonc5N(C1)C2C34 (centres undefined)
Jurkat
  Activity: Dose-dependent effect
  CC50: 270 nM
K562
  Activity: Dose-dependent effect
  CC50: 310 nM
U-937 [1]
  Activity: Dose-dependent effect
  CC50: 250 nM
HeLa
  Activity: Dose-dependent effect
  CC50: 420 nM

## C1CCCC(N2CN3c4nonc4N4CN(C5CCCCCC5)CN5c6nonc6N(C2)C3C45)CC1 (centres undefined)
Jurkat
  Activity: Dose-dependent effect
  CC50: 570 nM
K562
  Activity: Dose-dependent effect
  CC50: 690 nM
U-937 [1]
  Activity: Dose-dependent effect
  CC50: 590 nM
HeLa
  Activity: Dose-dependent effect
  CC50: 1210 nM
